Data on 17 compounds can be found in ChEMBL document CHEMBL1124108, “Antihypertensive thiadiazoles. 2. Vasodilator activity of some 2-aryl-5-guanidino-1,3,4-thiadiazoles” (1988).

The test system of experiment [1] is Rattus norvegicus. Kind of experiment: Maximum percentage reduction in mean blood pressure in metacorticoid (DOCA) hypertensive rats at a standard oral dose of 100 mg/kg. The class given is functional. In outline: (§1)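 Rats were DOCA hypertensive. For oral dosing, food was withdrawn 18 h before; rats dosed ip were not starved. The vehicle was isotonic saline. Pressure was recorded by transducer under minimal restraint: twice before dosing, then at 1, 2, 3, 5 and 22 h. MABP was taken as diastolic + one-third pulse pressure. The value is the maximum % fall from the mean of the two pretreatment readings, n = 3-5.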

Experiment [2] has as its system Rattus norvegicus. Kind of experiment: Maximum percentage reduction in mean blood pressure in metacorticoid (DOCA) hypertensive rats at a standard oral dose of 50 mg/kg. Format: functional. In outline:
as §1

Experiment [3] has as its system Rattus norvegicus. Kind of experiment: Summation of percentage reductions, compared to pretreatment controls, in MABP of DOCA hypertensive rats at 1,2,3,5,8 hr after the 100 mg/kg oral dose. Format: functional. The procedure, abridged:
(§2)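 DOCA hypertensive rats (n = 5) were dosed orally. MABP (diastolic + one-third pulse pressure) was read before dosing and at 1, 2, 3, 5 and 8 h. The value is the sum of the % reductions from pretreatment control over these five time points.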

For experiment [4], the system named is Rattus norvegicus. Kind of experiment: Increase in diastolic blood pressure for 0.03 ug/kg intravenous dosing of angiotensin in pithed rats. The class given is functional, Artery. In outline: (§3)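 The pithed-rat preparation was used: male rats (200-300 g) got drug or isotonic saline ip in groups of five, 2 h beforehand (one reference agent 1 h). Doses were 50, 25 or 5 mg/kg. Rats were under halothane, cannulated, pithed and ventilated with room air. Noradrenaline (0.1-1.0 µg/kg) or angiotensin (0.03-0.3 µg/kg) was injected iv, and the increase in diastolic pressure was recorded in mmHg.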

In experiment [5] the test system is Rattus norvegicus. Kind of experiment: Increase in diastolic blood pressure for 0.3 ug/kg intravenous dosing of noradrenaline in pithed rats. The class given is functional, Artery. The procedure, abridged: as §3
The subject of experiment [6] is Rattus norvegicus. Kind of experiment: Summation of percentage reductions, compared to pretreatment controls, in MABP of DOCA hypertensive rats at 1,2,3,5,8 hr after the 50 mg/kg oral dose. The class given is functional. The procedure, abridged: as §2
The subject of experiment [7] is Rattus norvegicus. Kind of experiment: Increase in diastolic blood pressure for 0.1 ug/kg intravenous dosing of noradrenaline in pithed rats. Format: functional, Artery. In outline:
as §3

Experiment [8] is filed under the species Rattus norvegicus. Kind of experiment: Increase in diastolic blood pressure for 1 Htz electrical stimulation in the pithed rats. The class given is functional, Artery. The procedure, abridged:
(§4)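 Male rats (200-300 g) were given drug or isotonic saline ip, in groups of five, 2 h before pithing (one reference agent 1 h before). Doses were 50 or 25 mg/kg, or 5 mg/kg for the reference agent. Rats were put under halothane, tracheally cannulated, pithed through the left orbit and ventilated with room air at 50 strokes/min. After iv tubocurarine (1 mg/kg), the whole sympathetic outflow was stimulated at 1, 3 or 6 Hz (0.5 ms, 20 V, 15 s). The rise in diastolic pressure was recorded in mmHg.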

Experiment [9] has as its system Rattus norvegicus. Kind of experiment: Increase in diastolic blood pressure for 0.1 ug/kg intravenous dosing of angiotensin in pithed rats. Format: functional, Artery. The procedure, abridged:
as §3

Experiment [10] is filed under the species Rattus norvegicus. Kind of experiment: Increase in diastolic blood pressure for 3 Htz electrical stimulation in the pithed rats. Format: functional, Artery. In outline:
as §4

For experiment [11], the species on record is Rattus norvegicus. Kind of experiment: Increase in diastolic blood pressure for 6 Htz electrical stimulation in the pithed rats. Format: functional, Artery. In outline: as §4
Experiment [12] has as its system Rattus norvegicus. Briefly: Increase in diastolic blood pressure for 0.3 ug/kg intravenous dosing of angiotensin in pithed rats. Format: functional, Artery. The procedure, abridged:
as §3

Experiment [13] relates to Rattus norvegicus. Briefly: Increase in diastolic blood pressure for 1.0 ug/kg intravenous dosing of noradrenaline in pithed rats. Format: functional, Artery. The procedure, abridged:
as §3

Experiment [14] relates to Rattus norvegicus. Briefly: Maximum percentage reduction in mean blood pressure and heart rate in metacorticoid (DOCA) hypertensive rats at a standard intraperitoneal dose of 100 mg/kg. Format: functional.
Experiment [15] relates to Rattus norvegicus. Briefly: Increase in diastolic blood pressure at 1.0 ug/kg intravenous dosing of noradrenaline in pithed rats. The class given is functional, Artery. In outline:
as §3

Experiment [16] concerns Rattus norvegicus. Kind of experiment: Maximum percentage reduction in mean arterial blood pressure in metacorticoid (DOCA) hypertensive rats at a standard oral dose of 50 mg/kg. The class given is functional. In outline: as §1
The species entered for experiment [17] is Rattus norvegicus. Briefly: Increase in diastolic blood pressure at 6 Htz electrical stimulation in the pithed rats. Format: functional, Artery. In outline: as §4
Experiment [18] concerns Rattus norvegicus. Kind of experiment: Increase in diastolic blood pressure at 0.1 ug/kg intravenous dosing of noradrenaline in pithed rats. Format: functional, Artery. The procedure, abridged:
as §3

Experiment [19] relates to Rattus norvegicus. Briefly: Increase in diastolic blood pressure at 0.03 ug/kg intravenous dosing of angiotensin in pithed rats. Format: functional, Artery. The procedure, abridged:
as §3

For experiment [20], the species on record is Rattus norvegicus. Kind of experiment: Increase in diastolic blood pressure at 3 Htz electrical stimulation in the pithed rats. The class given is functional, Artery. The procedure, abridged: as §4
The subject of experiment [21] is Rattus norvegicus. Briefly: Increase in diastolic blood pressure at 0.1 ug/kg intravenous dosing of angiotensin in pithed rats. The class given is functional, Artery. The procedure, abridged: as §3
The species named for experiment [22] is Rattus norvegicus. Kind of experiment: Increase in diastolic blood pressure at 1 Htz electrical stimulation in the pithed rats. Format: functional, Artery. The procedure, abridged:
as §4

Experiment [23] relates to Rattus norvegicus. Kind of experiment: Maximum percentage reduction in mean arterial blood pressure in metacorticoid (DOCA) hypertensive rats at a standard oral dose of 100 mg/kg. Format: functional. The procedure, abridged: as §1
In experiment [24] the test system is Rattus norvegicus. Briefly: Increase in diastolic blood pressure at 0.3 ug/kg intravenous dosing of angiotensin in pithed rats. The class given is functional, Artery. In outline: as §3
For experiment [25], the system named is Rattus norvegicus. Kind of experiment: Increase in diastolic blood pressure at 0.3 ug/kg intravenous dosing of noradrenaline in pithed rats. The class given is functional, Artery. In outline: as §3
Experiment [26] has as its system Rattus norvegicus. Kind of experiment: Maximum percentage reduction in mean blood pressure in metacorticoid (DOCA) hypertensive rats at a standard oral dose of 100 mg/kg; IA = Inactive;Maximum percentage fall in MABP <10%. The class given is functional, organism-based. On the set-up: dose 100 mg/kg. The procedure, abridged: as §1
Experiment [27] concerns Rattus norvegicus. Briefly: Maximum percentage reduction in mean blood pressure in metacorticoid (DOCA) hypertensive rats at a standard intraperitoneal dose of 100 mg/kg. The class given is functional. In outline: as §1
Experiment [28] relates to Rattus norvegicus. Briefly: Increase in diastolic blood pressure at r 0.3 ug/kg intravenous dosing of noradrenaline in pithed rats. The class given is functional, Artery. In outline: as §3
The test system of experiment [29] is Rattus norvegicus. Briefly: Maximum percentage reduction in mean blood pressure in metacorticoid (DOCA) hypertensive rats at a standard oral dose of 10 mg/kg. The class given is functional. In outline:
as §1

For `Cl.N=C(N)Nc1nnc(-c2ccccc2I)s1`, the results for the Reduction with Rattus norvegicus [1] and in the experiment on Rattus norvegicus [2] were 41% and 28%, respectively.
As for `COCC/N=C(/N)Nc1nnc(-c2ccccc2C)s1.Cl`, the results for the “Summation MABP” value with Rattus norvegicus [3] and in the experiment on Rattus norvegicus [6] were 157 and 113, respectively. Also, the values for the Reduction with Rattus norvegicus [1] and in the experiment with Rattus norvegicus [2] were 37% and 29%, respectively. The “Increase in blood pressure” value in the experiment on Rattus norvegicus [4] was found to be 14 mmHg; in the experiment with Rattus norvegicus [5], 25 mmHg; with Rattus norvegicus [7], 13 mmHg; in the experiment listed under Rattus norvegicus [8], 30 mmHg; with Rattus norvegicus [9] it was 28 mmHg; in the experiment filed under Rattus norvegicus [10], 52 mmHg. In addition, the entries for the “Increase in blood pressure” value in the experiment filed under Rattus norvegicus [11], in the experiment with Rattus norvegicus [12] and with Rattus norvegicus [13] were 65 mmHg, 44 mmHg and 45 mmHg, respectively.
In the experiment with Rattus norvegicus [14], `N=C(N)Nc1nnc(-c2c(Cl)cccc2Cl)s1` had a Reduction of 34%.
On the same count and under the same terms, for `COc1ccc(-c2nnc(N=C(N)N)s2)cc1.Cl` the value was 28%.
Regarding `NNc1nncc2ccccc12` [HYDRALAZINE], the “Increase in blood pressure” value with Rattus norvegicus [4] is listed as 8 mmHg; in the experiment on Rattus norvegicus [5], 15 mmHg; with Rattus norvegicus [7], 8 mmHg; in the experiment filed under Rattus norvegicus [8] it was 28 mmHg; in the experiment on Rattus norvegicus [9], 21 mmHg; in the experiment filed under Rattus norvegicus [10] it was 42 mmHg. In addition, the figures for the “Increase in blood pressure” value in the experiment listed under Rattus norvegicus [11], in the experiment on Rattus norvegicus [12] and in the experiment on Rattus norvegicus [13] were 54 mmHg, 38 mmHg and 28 mmHg, respectively.
`Cc1ccccc1-c1nnc(N=C(N)N)s1.Cl`: the “Increase in blood pressure” value with Rattus norvegicus [15] turned out to be 39 mmHg; in the experiment filed under Rattus norvegicus [17] it was 35 mmHg; with Rattus norvegicus [18] it was 12 mmHg; in the experiment on Rattus norvegicus [19], 2 mmHg; in the experiment filed under Rattus norvegicus [20], 29 mmHg; with Rattus norvegicus [21], 9 mmHg. The “Increase in blood pressure” value in the experiment listed under Rattus norvegicus [22] turned out to be 13 mmHg; with Rattus norvegicus [24] it was 22 mmHg; in the experiment on Rattus norvegicus [25] it was 23 mmHg. For the same compound, the “Summation MABP” value in the experiment on Rattus norvegicus [3] stood at 167; with Rattus norvegicus [6], 115. Moreover, the Reduction is given as 36% in the experiment with Rattus norvegicus [16] and 41% in the experiment with Rattus norvegicus [23].
On to `Cc1ccccc1-c1nnc(NC(=N)Nc2ccccc2)s1`, for which the Reduction result with Rattus norvegicus [26] is “Not significant”.
Still for that read-out and setting: for `N=C(N)Nc1nnc(-c2ccc([N+](=O)[O-])cc2)s1` the value was “Not significant”.
In the experiment with Rattus norvegicus [27], `Cl.N=C(N)Nc1nnc(-c2ccc(Cl)cc2)s1` registered a Reduction of 18%.
With `CCCC/N=C(/N)Nc1nnc(-c2ccccc2C)s1.Cl`, the entries for the “Summation MABP” value in the experiment with Rattus norvegicus [3] and in the experiment with Rattus norvegicus [6] were 159 and 126, respectively. The Reduction in the experiment with Rattus norvegicus [16] was 31%; with Rattus norvegicus [23], 39%. In addition, the “Increase in blood pressure” value came to 20 mmHg in the experiment filed under Rattus norvegicus [20], 23 mmHg with Rattus norvegicus [21] and 42 mmHg with Rattus norvegicus [25].
Take `Cc1ccccc1-c1nnc(NC2=NCCN2C)s1`: in the experiment on Rattus norvegicus [26], the Reduction result was “Not significant”.
As for `Cc1ccccc1-c1nnc(NC2=NCCN2)s1.Cl`, the “Increase in blood pressure” value came to 44 mmHg in the experiment with Rattus norvegicus [15]; 45 mmHg in the experiment filed under Rattus norvegicus [17]; 10 mmHg in the experiment on Rattus norvegicus [18]; 15 mmHg in the experiment on Rattus norvegicus [19]; 34 mmHg in the experiment listed under Rattus norvegicus [20]; 27 mmHg in the experiment with Rattus norvegicus [21]. Further, the “Increase in blood pressure” value in the experiment listed under Rattus norvegicus [22] is given as 17 mmHg; in the experiment with Rattus norvegicus [24], 43 mmHg; in the experiment on Rattus norvegicus [28] it was 21 mmHg. Besides, the “Summation MABP” value stood at 194 in the experiment with Rattus norvegicus [3] and 117 in the experiment on Rattus norvegicus [6]. The Reduction is reported as 28% with Rattus norvegicus [16] and 43% with Rattus norvegicus [23].
For the compound `N=C(N)Nc1nnc(-c2ccccc2O)s1`, in the experiment with Rattus norvegicus [26], the Reduction result is “Not significant”.
Compound `Nc1cc(N2CCCCC2)nc(N)[n+]1[O-]` [MINOXIDIL] gave a Reduction in the experiment on Rattus norvegicus [29] of 42%.
As to `Cc1ccccc1-c1nnc(NN)s1`, the Reduction in the experiment on Rattus norvegicus [2] amounted to 48%. In addition, the “Summation MABP” value with Rattus norvegicus [6] is on record as 206.
As to `Cc1ccccc1-c1nnc(N(C)C2=NCCN2)s1`, the Reduction result in the experiment with Rattus norvegicus [26] was “Not significant”.
With `Cl.N=C(N)Nc1nnc(-c2ccccc2Br)s1`, the Reduction came out at 41% in the experiment with Rattus norvegicus [1] and 29% with Rattus norvegicus [2]. The “Increase in blood pressure” value in the experiment on Rattus norvegicus [4] came to 3 mmHg; in the experiment on Rattus norvegicus [5], 27 mmHg; with Rattus norvegicus [7], 13 mmHg; in the experiment filed under Rattus norvegicus [8] it was 17 mmHg; in the experiment on Rattus norvegicus [9], 7 mmHg; in the experiment filed under Rattus norvegicus [10] it was 31 mmHg. The “Increase in blood pressure” value in the experiment filed under Rattus norvegicus [11] is 38 mmHg; in the experiment with Rattus norvegicus [12], 17 mmHg; in the experiment with Rattus norvegicus [13] it was 50 mmHg.
